# According to ChEMBL document CHEMBL4340532, “Design, synthesis, and biological evaluation of novel 2'-deoxy-2'-fluoro-2'-C-methyl 8-azanebularine derivatives as potent anti-HBV agents” (Bioorg Med Chem Lett, 2019):
# Assays:
# [1] = Cytotoxicity against human HepG2 cells supplemented with fresh medium containing compound every 3 days for 9 days measured post-last dose by MTT assay; assay type: cell-based
# Summary of the method: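 HepG2 cells were exposed to compound for 3 or 9 days and viability was read by MTT assay. CC50 is the concentration causing 50% cytotoxicity. Results are mean ± SD of three experiments.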
# Hepatitis B virus [2] = assay: Antiviral activity against Hepatitis B virus infected in human HepG2.2.15 cells assessed as inhibition of HBsAg secretion at 20 uM supplemented with fresh medium containing compound every 3 days for 6 days and measured on day 9 by ELISA relative to control; assay type: functional
# Summary of the method: (§1)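 HepG2.2.15 cells were exposed to compound for up to 9 days. The initial screen used 20 µM for 9 days, with lamivudine (20 µM) as positive control. Follow-up used 10, 20 or 40 µM sampled at days 3, 6 and 9. HBsAg and HBeAg were quantified in culture supernatant by ELISA and compared with a no-drug control. Results are mean ± SD of three experiments.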
# Hepatitis B virus [3] = assay: Antiviral activity against Hepatitis B virus infected in human HepG2.2.15 cells assessed as inhibition of HBeAg secretion at 20 uM supplemented with fresh medium containing compound every 3 days for 6 days and measured on day 9 by ELISA relative to control; assay type: functional; summary of the method: as §1
structure (smiles),measurement,setting,value
CCCCNc1ncnc2c1nnn2[C@@H]1O[C@H](CO)[C@@H](O)[C@@]1(C)F,CC50 at 216 h,[1],> 600 µM
same,inhibition (INH),Hepatitis B virus [2],17%
same,inhibition (INH),Hepatitis B virus [3],11.6%
